Usually viability stands for a read-out of living cells in per cent, often relative to untreated cells. The term inhibition denotes the relative decrease from the control value, in per cent.

The values that follow come from PubChem BioAssay.

Calls of active or inactive are those of the source.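 How the source made its calls, unless noted: active means viability loss from added drug above about 55%, and viability with drug at most 40%, in both replicates (limit read from the data, passing the limit was not always enough); inconclusive means both conditions met in only one replicate; inactive means neither replicate meets both conditions.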

Assay [1] can be described thus: HUVEC growth inhibition – cell-based, human, primary screen (AID 575;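 active means viability at or below 30% in both replicate assays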;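 further: 100% = median of untreated cell wells with 0.1% DMSO on each plate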). To be noted: HUVEC proliferation, CellTiter-Glo luminescence, 72 h; at 10 µM; stronger effect = lower value. Summed up:
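Timing: 72 h treatment at 37 °C; material: HUVEC primary cells; technique: CellTiter-Glo luminescence measuring cellular ATP; controls: vehicle and MePR control wells; measure: percent of median DMSO-control luminescence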
Background: Cellular ATP, detected with luciferase, serves as a proxy for viable cell number.

A short description of assay [2]: growth inhibitors of H69AR lung tumor, primary screen, human, duplicate replicates (AID 580;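 active means viability at or under a set limit in both replicates, limit being median viability minus 3 SD, cut at about 48% in these data, passing the limit was not always enough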;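 further: 100% = mean luminescence of untreated wells and 0% = no signal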). Particulars: H69AR lung tumor cells viability, ATP luminescence, 72 h; at 10 µM; stronger effect = lower value.
Assay [3] can be described thus: reversal of MRP1-mediated doxorubicin resistance, pilot screen, H69AR cells, doxorubicin co-treatment (AID 601). Particulars: CellTiter-Glo, 72 h, at 10 µM; for differential viability (reversal): stronger effect = higher value.
Assay [4] in a line: 384-well plate pilot, post-Golgi transport modulator project, inhibition of yeast transport mutant growth (AID 636; in the data active means inhibition above about 31%). Particulars: absorbance 615 nm, about 18 h, stronger effect = higher value.
The nature of assay [5]: growth suppression of yeast trafficking mutant, preliminary HTS, modulators of trafficking downstream of Golgi apparatus project, 1536-format plate, OD 615 nm (AID 637; in the data active means inhibition above about 30%). To be noted: yeast transport mutant growth, absorbance 615 nm, 18 h; stronger effect = higher value.
A short description of assay [6]: SK-BR-3 cell growth inhibitors, pilot screen, 24 h, human (AID 572;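 active means viability at or below 10% of carrier control in both of two separate runs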;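 further: compound exposure lasted between 18 and 24 h rather than exactly 24 h; 100% = carrier-treated control wells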). Particulars: SK-BR-3 viability, CellTiter-Glo luminescence, at 10 µM, stronger effect = lower value.
The mark [7] stands for this setting: H69AR cells + 2 uM doxorubicin, measured here: viability with 2 uM doxorubicin, stronger effect = lower value.
Setting [8] is: H69AR cells, compound alone cytotoxicity.

Take `C=CCn1c(Br)nc2c1c(=O)[nH]c(=O)n2C`: the viability in assay [1] was 97.7% (inactive); in assay [2], 85.1% (inactive); in assay [3] (setting [7]), 78.7%; in assay [3] (setting [8]) it was 85.1%. In addition, in assay [3] (H69AR cells + 2 uM doxorubicin), the differential viability (reversal) was 6.37% (inactive). Besides, the results for the inhibition in assay [4] and in assay [5] were -6.93% (inactive) and 3.33% (inactive), respectively.

Take `c1ccc(-c2nn3nnnc3c3ccccc23)cc1`: the viability is 105% (inactive) in assay [1], 90.8% (inactive) in assay [2], 90.3% in assay [3] (setting [7]) and 90.8% in assay [3] (setting [8]). For the same molecule, the differential viability (reversal) in assay [3] (H69AR cells + 2 uM doxorubicin) is 0.43% (inactive). The inhibition in assay [4] is -1.04% (inactive); in assay [5], 0.79% (inactive).

`CCC(=O)Nc1ccc(NC(=O)CSc2nnnn2C(C)C)cc1`: the viability in assay [1] is 111% (inactive); in assay [2], 93% (inactive); in assay [3] (setting [7]), 89.8%; in assay [3] (setting [8]) it was 93%. In assay [3] (H69AR cells + 2 uM doxorubicin), the differential viability (reversal) was 3.14% (inactive). Further, the inhibition is -3.82% (inactive) in assay [4] and 4.13% (inactive) in assay [5].

In the case of `CN(C)/C=c1\sc2c(C#N)cc(C(=O)c3ccc(Br)cc3)n2c1=O`, the viability in assay [1] is 70% (inactive); in assay [2], 76.6% (inactive); in assay [3] (setting [7]), 68%; in assay [3] (setting [8]), 76.6%. Further, the differential viability (reversal) in assay [3] (H69AR cells + 2 uM doxorubicin) is 8.66% (inactive). Besides, the results for the inhibition in assay [4] and in assay [5] were -4.29% (inactive) and -1.59% (inactive), respectively.

As to `Cn1c(=O)c(=O)n(C)c2cc(S(=O)(=O)Nc3ccc4c(c3)OCCO4)ccc21`, the viability in assay [1] was 99.5% (inactive); in assay [2], 94.9% (inactive); in assay [3] (setting [7]), 88.2%; in assay [3] (setting [8]), 94.9%. For the same molecule, the differential viability (reversal) in assay [3] (H69AR cells + 2 uM doxorubicin) was 6.65% (inactive). Further, the inhibition was -0.67% (inactive) in assay [4] and 8.41% (inactive) in assay [5].

Regarding `c1ccc2c3nnc4n(c-3nc2c1)CCCS4`, the viability in assay [1] is 94% (inactive); in assay [2], 104% (inactive); in assay [3] (setting [7]) it was 92.7%; in assay [3] (setting [8]), 104%. Further, the differential viability (reversal) in assay [3] (H69AR cells + 2 uM doxorubicin) was 11.4% (inactive). Besides, the inhibition is -1.32% (inactive) in assay [4] and 4.6% (inactive) in assay [5].

As to `O=C(NCC1CCCO1)C1CC(c2ccc(Cl)c(Cl)c2)=NO1` (configuration not stated), the viability in assay [1] was 111% (inactive); in assay [2] it was 104% (inactive); in assay [3] (setting [7]) it was 105%; in assay [3] (setting [8]), 104%. Moreover, in assay [3] (H69AR cells + 2 uM doxorubicin), the differential viability (reversal) is -1.44% (inactive). The inhibition in assay [4] is -0.13% (inactive); in assay [5], -8.1% (inactive).

As to `O=C(CSc1nc2ccc(Cl)cc2[nH]1)NCc1ccco1`, the viability in assay [1] is 74.2% (inactive); in assay [2], 65.4% (inactive); in assay [3] (setting [7]), 69.6%; in assay [3] (setting [8]), 65.4%. Besides, in assay [3] (H69AR cells + 2 uM doxorubicin), the differential viability (reversal) was -4.26% (inactive). For the same molecule, the inhibition is 0.65% (inactive) in assay [4] and 13.3% (inactive) in assay [5].

Take `O=C(Cn1nnc2c(cnn2-c2ccc(F)cc2)c1=O)c1ccccc1F`: the viability in assay [1] is 75.6% (inactive); in assay [2], 81.2% (inactive); in assay [3] (setting [7]), 65.1%; in assay [3] (setting [8]), 81.2%. Further, the differential viability (reversal) in assay [3] (H69AR cells + 2 uM doxorubicin) is 16.1% (inactive). Moreover, the inhibition was -3.64% (inactive) in assay [4] and -0.48% (inactive) in assay [5].

With `COc1cccc(CN2C(=O)C3(C(C#N)=C(N)OC4=C3C(=O)CCC4)c3ccccc32)c1` (configuration not stated), the viability in assay [6] was 104% (inactive); in assay [3] (setting [7]), 12.6%; in assay [3] (setting [8]), 10.6%. In assay [3] (H69AR cells + 2 uM doxorubicin), the differential viability (reversal) is -2.01% (inactive). In addition, the figures for the inhibition in assay [4] and in assay [5] were 84.2% (active) and 51.6% (active), respectively.

For `O=C(O)c1cnn2c1NC(c1ccc(F)cc1)CC2C(F)(F)F` (configuration not stated), the viability in assay [1] is 90.8% (inactive); in assay [2] it was 97.6% (inactive); in assay [3] (setting [7]) it was 88.3%; in assay [3] (setting [8]) it was 97.6%. Moreover, the differential viability (reversal) in assay [3] (H69AR cells + 2 uM doxorubicin) is 9.29% (inactive). Moreover, the inhibition in assay [4] was -6.32% (inactive); in assay [5] it was 4.92% (inactive).

For `Cc1cc(NC(=O)CCC(=O)N(CC2CCCO2)C(C(=O)NC2CCCC2)c2ccccc2C)no1` (configuration not stated), the viability in assay [1] was 86.4% (inactive); in assay [2], 96.7% (inactive); in assay [3] (setting [7]), 83.2%; in assay [3] (setting [8]) it was 96.7%. The differential viability (reversal) in assay [3] (H69AR cells + 2 uM doxorubicin) was 13.5% (inactive). In addition, the values for the inhibition in assay [4] and in assay [5] were -2.11% (inactive) and 5.4% (inactive), respectively.

Consider `O=S1(=O)C=CC(Nc2cccc(Cl)c2)C1` (configuration not stated), for which the viability in assay [1] is 76.3% (inactive); in assay [2], 65.7% (inactive); in assay [3] (setting [7]), 65.9%; in assay [3] (setting [8]) it was 65.7%. Besides, the differential viability (reversal) in assay [3] (H69AR cells + 2 uM doxorubicin) is -0.23% (inactive). Also, the inhibition in assay [4] is -3.68% (inactive); in assay [5], 4.29% (inactive).

Take `C=CCSc1n[nH]c(-c2ccc(OC)cc2)n1`: the viability is 108% (inactive) in assay [1], 90.3% (inactive) in assay [2], 87.9% in assay [3] (setting [7]) and 90.3% in assay [3] (setting [8]). In addition, in assay [3] (H69AR cells + 2 uM doxorubicin), the differential viability (reversal) is 2.41% (inactive). The values for the inhibition in assay [4] and in assay [5] were -4.53% (inactive) and -2.06% (inactive), respectively.

In the case of `CNCCCC12CCC(c3ccccc31)c1ccccc12`, the viability in assay [1] is 77.4% (inactive); in assay [2], 70.1% (inactive); in assay [3] (setting [7]), 63.8%; in assay [3] (setting [8]), 70.1%. Besides, in assay [3] (H69AR cells + 2 uM doxorubicin), the differential viability (reversal) was 6.27% (inactive).

Take `C[C@]12CC[C@@H]3c4ccc(OC(=O)c5ccccc5)cc4CC[C@H]3[C@@H]1CC[C@@H]2O`: the results for the viability in assay [6], in assay [3] (setting [7]) and in assay [3] (setting [8]) were 78% (inactive), 48% and 39%, respectively. Besides, the differential viability (reversal) in assay [3] (H69AR cells + 2 uM doxorubicin) was -9.02% (inactive). Besides, the inhibition in assay [4] was 2.73% (inactive); in assay [5], 32% (active).

Regarding `CC(=O)Nc1cccc(NC(=O)CSc2nnnn2C(C)C)c1`, the viability in assay [1] is 97.5% (inactive); in assay [2], 99.2% (inactive); in assay [3] (setting [7]), 84.5%; in assay [3] (setting [8]), 99.2%. The differential viability (reversal) in assay [3] (H69AR cells + 2 uM doxorubicin) is 14.7% (inactive). Also, the inhibition in assay [4] is -8.03% (inactive); in assay [5], 4.13% (inactive).

Regarding `COc1ccc(Cl)c(N2CCN(CCCNC(=O)Nc3ccc(C)cc3)CC2)c1`, the viability in assay [6] is 98% (inactive); in assay [3] (setting [7]), 60.3%; in assay [3] (setting [8]) it was 45.4%. Besides, the differential viability (reversal) in assay [3] (H69AR cells + 2 uM doxorubicin) was -14.9% (inactive). Moreover, the inhibition in assay [4] is -5.34% (inactive); in assay [5], -2.91% (inactive).

As to `COc1cc2nc(N3CCN(C(=O)c4ccco4)CC3)nc(N)c2cc1OC`, the viability in assay [6] was 53% (inactive); in assay [3] (setting [7]) it was 28.9%; in assay [3] (setting [8]) it was 15.4%. Besides, in assay [3] (H69AR cells + 2 uM doxorubicin), the differential viability (reversal) was -13.4% (inactive). Also, the results for the inhibition in assay [4] and in assay [5] were 2.47% (inactive) and -0.17% (inactive), respectively.
